Experimental data: ChEMBL document CHEMBL1145397, “Structure-activity relationships of a series of analogs of the endozepine octadecaneuropeptide (ODN(11)(-)(18)) on neurosteroid biosynthesis by hypothalamic explants” (2007)
Active and inactive are the calls of the source. No cut-off for these calls is given here.

Experiments:
[1] = system: Hypothalamus; experiment: Effect on neurosteroid biosynthesis assessed as conversion of [3H]pregnenolone to 17-Hydroxypregnenolone in frog hyphalamic explats at 1 uM after 2 hrs relative to control; format: functional, Pelophylax lessonae
Outline: (§1)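 Frog hypothalamic explants, preincubated 15 min in HEPES/bicarbonate Ringer's (glucose, BSA, 95% O2/5% CO2, pH 7.4), then incubated 2 h at 24 °C with 10^-6 M [3H]pregnenolone in 4% propylene glycol, with or without peptide. Reaction stopped with trichloroacetic acid; steroids extracted in dichloromethane and resolved by RP-HPLC radioactivity profiles. Values are % of steroid formed without peptide, mean ± SEM of independent experiments.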

[2] = system: Hypothalamus; experiment: Effect on neurosteroid biosynthesis assessed as conversion of [3H]pregnenolone to progesterone in frog hyphalamic explats at 1 uM after 2 hrs relative control; format: functional, Pelophylax lessonae; outline: as §1
[3] = system: Hypothalamus; experiment: Effect on neurosteroid biosynthesis assessed as conversion of [3H]pregnenolone to 17-Hydroxypregnenolone in frog hyphalamic explats at 10 uM after 2 hrs relative to control; format: functional, Pelophylax lessonae; outline: as §1
[4] = system: Hypothalamus; experiment: Effect on neurosteroid biosynthesis assessed as conversion of [3H]pregnenolone to progesterone in frog hyphalamic explats at 10 uM after 2 hrs relative control; format: functional, Pelophylax lessonae; outline: as §1
[5] = system: Hypothalamus; experiment: Effect on neurosteroid biosynthesis in frog hyphalamic explats at 1 uM after 2 hrs in presence of CBR antagonist flumazenil; format: functional, tissue-based; settings: Pelophylax lessonae; outline: as §1

Compound `CC(C)C[C@@H]1NC(=O)CNC(=O)[C@@H]2CCCN2C(=O)[C@H](CCCNC(=N)N)NC(=O)[C@H](CCCCN)NC(=O)[C@H](CC(C)C)NC(=O)[C@H](CC(=O)O)NC(=O)[C@H](CC(C)C)NC1=O` has an Activity [1] of 246.9% and an Activity [2] of 271.9%.
For `CC(C)C[C@@H]1NC(=O)CNC(=O)[C@@H]2CCCN2C(=O)[C@H](CCCNC(=N)N)NC(=O)[C@H](CCCCN)NC(=O)[C@H](CC(C)C)NC(=O)[C@H](CC(=O)O)NC(=O)[C@@H](CC(C)C)NC1=O`, the Activity [3] was 99.9% and the Activity [4] was 99.7%.
`CC(C)C[C@@H]1NC(=O)CNC(=O)[C@H]2CCCN2C(=O)[C@H](CCCNC(=N)N)NC(=O)[C@H](CCCCN)NC(=O)[C@H](CC(C)C)NC(=O)[C@H](CC(=O)O)NC(=O)[C@@H](CC(C)C)NC1=O` was tested, and the Activity [5] was “inactive”.
H-APGLLDLK-OH [APGLLDLK] showed an Activity [1] of 402.7% and an Activity [2] of 276.5%.
H-GLLDL-OH was tested, and the Activity [1] was 98.9% and the Activity [2] was 116.5%.
H-GLLDLK-OH showed an Activity [1] of 366.6% and an Activity [2] of 266.6%.
H-LLDLK-OH was tested, and the Activity [1] was 103.6% and the Activity [2] was 103.8%.
Compound H-PGLLD-OH has an Activity [1] of 101.3% and an Activity [2] of 101.4%.
With H-PGLLDL-OH the Activity [1] was 117.5% and the Activity [2] was 137%.
Work on H-PGLLDLK-OH [PGLLDLK] yielded an Activity [1] of 400.2% and an Activity [2] of 282.1%.
“H-QATVGDVNTDRPGLLDLK-OH [QATVGDVNTDRPGLLDLK]” showed an Activity [1] of 465.3% and an Activity [2] of 382.7%.
Compound H-RAGLLDLK-OH has an Activity [1] of 405% and an Activity [2] of 265.2%.
Compound H-RPALLDLK-OH has an Activity [1] of 126% and an Activity [2] of 99%.
Work on H-RPGALDLK-OH yielded an Activity [1] of 97.1% and an Activity [2] of 104.7%.
For H-RPGLADLK-OH, the Activity [1] was 92.8% and the Activity [2] was 108.5%.
H-RPGLL-OH showed an Activity [1] of 97.1% and an Activity [2] of 99.6%.
Work on H-RPGLLALK-OH yielded an Activity [1] of 103.6% and an Activity [2] of 100.4%.
H-RPGLLD-OH gave an Activity [1] of 98.2% and an Activity [2] of 98.6%.
For H-RPGLLDAK-OH, the Activity [1] was 99.5% and the Activity [2] was 103.2%.
For H-RPGLLDL-OH, the Activity [1] was 131.5% and the Activity [2] was 136.6%.
H-RPGLLDLA-OH was tested, and the Activity [1] was 126% and the Activity [2] was 137%.
With H-RPGLLDLK-OH the Activity [5] was “inactive”, the Activity [1] was 410.5% and the Activity [2] was 281.7%.
